In PubChem BioAssay AID1385 (PCMD, 2008) one finds inhibition data, which are given here for 95 molecules.

The campaign covered roughly 200,000 compounds. About 170 (0.085%) were called active.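 Rule for the calls: active = inhibition above 40% at the single screening dose; inactive = the rest.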 The sample as a whole holds a higher share of actives than the screen did.

Sequence of DNA repair protein RAD51 homolog 1 (Homo sapiens) (Q06609 whole entry, looked up): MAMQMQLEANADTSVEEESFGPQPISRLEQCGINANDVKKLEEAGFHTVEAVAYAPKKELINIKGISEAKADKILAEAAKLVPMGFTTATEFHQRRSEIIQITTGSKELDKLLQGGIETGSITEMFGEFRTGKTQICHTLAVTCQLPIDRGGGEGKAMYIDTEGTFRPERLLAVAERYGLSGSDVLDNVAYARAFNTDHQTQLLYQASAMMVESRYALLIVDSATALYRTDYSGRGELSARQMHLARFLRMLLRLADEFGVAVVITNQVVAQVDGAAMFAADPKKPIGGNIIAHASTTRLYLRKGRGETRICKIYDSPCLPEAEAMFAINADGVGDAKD

This test has as its target DNA repair protein RAD51 homolog 1 (Homo sapiens) (UniProt Q06609). Put plainly: human RAD51 strand exchange inhibitors, primary screen, biochemical, fluorescence (AID 1385).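 Note: 0% = DMSO control wells and 100% = blanks with heterologous ssDNA.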 To be noted: hRad51 DNA strand exchange, fluorescence dequenching; at 10 µM; stronger effect = higher value. The method in brief: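 Material: hRad51 filaments on single-stranded DNA; Reagent: Donor/quencher-labelled 47-bp dsDNA substrate; Compound: 10 µM final, single point; Schedule: 37 °C 15-min filament assembly, 30-min compound preincubation, 15-min exchange; Technique: FRET fluorescence, excitation 485 nm, emission 520 nm; Benchmarks: control wells and blank wells on each plate.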
A word on the inhibition: it is the drop in the measured response relative to a control, in per cent. For the molecule `COCCn1c(SCC(=O)c2[nH]c(C)c(C(C)=O)c2C)nc2ccccc2c1=O`, the inhibition was -4.09% (inactive).
Next, `O=S(=O)(c1cccc(-c2nnc3n2CCCCC3)c1)N1CCOCC1`: 6.72% (inactive).
Turning to `COc1cccc(Nc2nc(N)c([N+](=O)[O-])c(NCc3ccco3)n2)c1`, the inhibition is 1.8% (inactive).
Take `NC(=O)c1ccc(-c2csnn2)cc1`: the inhibition is 9.52% (inactive).
Next, `Cn1c(=O)c2c(-c3cccc(Br)c3)c(C#N)c(N)nc2n(C)c1=O`: 4.26% (inactive); `COC(=O)c1ccc(C(NC(=O)OCc2ccccc2)/C(F)=C/[C@@H](C)C(=O)O)cc1` (stereo not given in full): -2.27% (inactive); `O=[N+]([O-])c1ccc2c(c1)C(O)n1nc(-c3ccccc3)nc1S2` (stereo not given): 0.18% (inactive).
For the molecule `Cn1c(SCC(=O)N/N=C/c2ccc(O)c(O)c2)nc2ccccc21`, the inhibition was -10.2% (inactive).
Then `CC(C)(C)n1cnnc1Sc1ccc([N+](=O)[O-])cn1`, with 25.8% (inactive).
Next, `COc1ccccc1-n1c(SCC(=O)O)nc2sc3c(c2c1=O)CCC3`: 4.79% (inactive).
Then `COc1ccccc1-n1cn[nH]c1=S`, with 26.3% (inactive); and `Cn1c(=O)c(=O)n(C)c2cc(S(=O)(=O)NCCN3CCN(c4ccccc4F)CC3)ccc21`, with 0.68% (inactive); and `COC(=O)c1ccc(COc2cc([N+](=O)[O-])cc3cccnc23)cc1`, with -2.29% (inactive).
Regarding `O=C(N/N=C/c1ccco1)c1csc2c1CCCC2`, the inhibition is 7.09% (inactive).
On to `Cc1ccc(-c2cc(C(=O)NN)n[nH]2)o1`, for which the inhibition was 8.49% (inactive).
In the case of `CCC(=O)NC(=Nc1nc2ccccc2s1)NC(=O)CC`, the inhibition was -4.35% (inactive).
Next, `COc1ccc(/C=N/n2nnnc2N)cc1OC`: -13.6% (inactive); `CC1Cc2ccccc2N1CC(=O)Nc1ccc(S(N)(=O)=O)cc1` (stereo not given): -6.22% (inactive).
Next, `CCOC(=O)c1ccc(S(=O)(=O)N(CCO)Cc2cc3cc(OC)c(OC)cc3[nH]c2=O)cc1`: -11% (inactive); `S=C(NCCc1ccccc1)Nc1ccccc1`: 15.1% (inactive).
Then `O=[N+]([O-])c1ccc(N/N=C/c2ccccc2)cc1`, with -5.09% (inactive).
Regarding `COC(=O)C1=C[C@@H](C(=O)OC)[C@@H]2C3=C(C(=O)[C@]2(C)NC(=O)c2ccccc2)[C@H](C)n2c(=O)n(C)c(=O)n2[C@@H]3C1`, the inhibition is -1.64% (inactive).
Consider `O=S(=O)(c1ccccc1)N1CN(Cc2ccc(F)cc2)c2nc3ccccc3nc21`, for which the inhibition is 7.4% (inactive).
`CC(C)CCN1NC2(CCC(C)CC2)NC1=S` (stereo not given): the inhibition was 7.9% (inactive).
`CC(C)CC(=O)NC(=S)NCc1ccccc1`: the inhibition is 1.47% (inactive).
Next, `CCn1c(=O)c2cc(C(=O)Nc3cccc(C(C)=O)c3)sc2c2ccccc21`: -1.26% (inactive); `Cc1nc2cc(NC(=O)Nc3cccc(F)c3)ccc2n1C`: 2.24% (inactive); `O=c1cc(CCl)nc2scc(-c3ccccc3)n12`: -3.51% (inactive).
As for `COc1ccc(NS(=O)(=O)c2ccc(N3CCOCC3)c(NC(=O)c3ccccc3Br)c2)cc1`, the inhibition is 17% (inactive).
Next, `CCOC(=O)COc1nc(C)cc(C(F)(F)F)c1C#N`: -33.8% (inactive); `CCN(CC)CCOc1ccc2c(c1)C(=NNC(=O)c1ccccn1)c1cc(OCCN(CC)CC)ccc1-2`: 99% (active); `CC(=O)N/C(=C\c1ccc(F)cc1)C(=O)NC(Cc1ccccc1)C(=O)O` (stereo not given): 5.67% (inactive).
As for `CN(C)CCCN(Cc1cc2cc3c(cc2[nH]c1=O)OCCO3)C(=O)NC1CCCCC1`, the inhibition was 0.9% (inactive).
For the molecule `Cc1ccc(N2C(=O)CN=C2Nc2nc(C)cc(C)n2)cc1`, the inhibition is 7.92% (inactive).
Then `CC(=O)OCCOCn1cnn2c(=O)c(Br)c(C)nc12`, with 1.73% (inactive).
Next, `COc1ccccc1Cn1c(CO)nc2ccccc21`: -28.4% (inactive); `O=C(O)c1ccc(/C=N/Nc2nc(N3CCCCC3)nc(N3CCCCC3)n2)cc1`: 8.17% (inactive); `Fc1ccc(Nc2nnns2)cc1`: -7.15% (inactive).
Then `Cc1nc(-c2ccccc2)sc1-c1nnc(C2CC2)o1`, with 13.8% (inactive); and `COc1ccc(NC(=O)C2=C(C)NC(=O)NC2c2ccccc2[N+](=O)[O-])cc1` (stereo not given), with 0.69% (inactive).
Regarding `Clc1ccc(C[n+]2cc(-c3ccccc3)n3c2CCC3)cc1`, the inhibition was 18.9% (inactive).
For `COc1ccc(Cc2nnc(NS(=O)(=O)Cc3ccccc3)s2)cc1`, the inhibition was -0.75% (inactive).
`CCOc1cc(NC(=O)c2ccccn2)c(OCC)cc1NC(=O)c1ccc(OC)cc1`: the inhibition was 0.44% (inactive).
Take `C/C(CC(=O)NC(C)c1ccccc1)=N\NC(N)=S` (stereo not given): the inhibition was 21.4% (inactive).
As for `CCn1c(SCC(=O)N/N=C/c2ccccc2OCC(=O)O)nnc1-c1ccc(C(C)(C)C)cc1`, the inhibition was 8.66% (inactive).
Take `Cc1c(CCC(=O)O)c(=O)oc2cc3occ(-c4ccccc4)c3cc12`: the inhibition was 3.32% (inactive).
Next, `CC1(C)CCSC(/C=C/c2ccccc2)=N1`: 10.2% (inactive).
Next, `C=CCN1CC(C)/C(=N\O)CC1C` (stereo not given): -1.92% (inactive); `Fc1ccccc1/C=N/n1c(-c2cccnc2)n[nH]c1=S`: 5.39% (inactive).
Turning to `Cc1cc(C(=O)OCC(=O)Nc2nccs2)c2ccccc2n1`, the inhibition was -4.52% (inactive).
Take `COc1cccc(CC(=O)Nc2ccc(-c3csc(C)n3)cc2)c1`: the inhibition was 6% (inactive).
On to `O=C1N=C(N2CCc3ccccc3C2)S/C1=C\c1ccc(O)cc1`, for which the inhibition is -11.2% (inactive).
Take `CC1(C)CC(=O)C=C(Nc2ccccc2)C1`: the inhibition was 8.69% (inactive).
Next, `Nc1c(Cl)cc(S(N)(=O)=O)cc1S(N)(=O)=O`: 3.22% (inactive).
Turning to `Cc1ccc(Nc2c3c(nc4ccccc24)CCC3)cc1`, the inhibition is 16.7% (inactive).
Next, `O=S(=O)(Nc1ccc(Cl)cn1)c1cnc(Cl)c(Br)c1`: 12% (inactive).
Consider `O=C(O)c1ccccc1C(=O)Nc1ccccc1[N+](=O)[O-]`, for which the inhibition was 10.6% (inactive).
Then `CC(C)(C)c1cc(C(=O)NN)n(Cc2ccc(Cl)cc2Cl)n1`, with 9.98% (inactive).
Then `COc1ccccc1/C=C/C=N/NC(=O)CN1CCN(Cc2ccccc2)CC1`, with -30.5% (inactive); and `NNC(=O)c1ccc(COCC(F)(F)C(F)F)cc1`, with 1.4% (inactive); and `Cc1cc(N2CCN(c3ccccc3)CC2)nc(N2CCOCC2)n1`, with 26.8% (inactive).
Next, `O=[N+]([O-])c1cc([N+](=O)[O-])c2cccnc2c1O`: 5.92% (inactive); `COC(=O)[C@H](Cc1ccccc1)NC(=O)Nc1ccc(OC)cc1`: 7.38% (inactive); `NNC(=O)c1cccc(COCC(F)(F)C(F)F)c1`: 8.15% (inactive).
With `COc1ccc(Cl)cc1S(=O)(=O)N1CCC(O)(c2ccc(Cl)cc2)CC1`, the inhibition is 10.6% (inactive).
`Oc1c(Br)cc(/C=N/NC(=S)NCC2CCCO2)cc1Br` (stereo not given): the inhibition is -9.24% (inactive).
Next, `Cc1nc(-c2ccc(Cl)cc2)sc1C1(C)CC(c2ccc(Br)cc2)=NO1` (stereo not given): -6.72% (inactive).
Next, `O=C(NNC(=O)c1csc(-c2cccnc2)n1)Nc1ccc(Cl)cc1`: -5.17% (inactive).
Consider `CC(=O)c1ccc(NC(=O)C2CC(=O)Nc3nc4ccccc4n32)cc1` (stereo not given), for which the inhibition is -1.17% (inactive).
Then `Cc1ccnc(NC(=O)c2ccc(NC(=O)c3ccco3)cc2)c1`, with -5.85% (inactive); and `Cc1nc2nc(SCC(=O)c3ccccc3)[nH]c2cc1Br`, with -17.9% (inactive).
Take `COc1ccc(CN2CC[C@H]3C=CC[C@@H](C(=O)N4CCOCC4)[C@H]3C2=O)cc1OC`: the inhibition is -2.64% (inactive).
Consider `OC(CNCc1ccc2c(c1)OCO2)COc1ccccc1` (stereo not given), for which the inhibition is 1.14% (inactive).
Then `CC(OC(=O)c1ccc(NS(=O)(=O)c2ccc3[nH]c(=O)[nH]c3c2)cc1)C(=O)Nc1cccc(Cl)c1Cl` (stereo not given), with 1.25% (inactive); and `Cc1ccc(NC(=O)C/C(N)=N/O)cc1Cl`, with -4.43% (inactive).
Take `COc1ccccc1N1CCN(C(=O)CSc2ncnc3c2cnn3-c2ccc(C)c(C)c2)CC1`: the inhibition was -12.6% (inactive).
Then `Cc1ccsc1/C=N/NC(=O)Cc1cc(=O)[nH][nH]1`, with 16.7% (inactive); and `CCCN(CCC)S(=O)(=O)c1ccc(C(=O)N2CC3CCC(CC3)C2)cc1`, with 4.87% (inactive).
Next, `COc1ccc(NC(=O)CSc2ncnc3[nH]ncc23)cc1`: -5.26% (inactive); `COc1cc(N2C(=O)CC3(CCCC3)CC2=O)cc(OC)c1OC`: -3.47% (inactive).
Next, `O=C(CCc1ccccc1)NNc1ccc(F)cc1`: 4.26% (inactive).
Take `CNC(=O)c1csc(Cc2c(Cl)sc3ccc(Cl)cc23)n1`: the inhibition was 5.52% (inactive).
Then `COc1ccccc1-c1c(C#N)c(N)nc2c1CCC2`, with -0.29% (inactive); and `Nc1ccccc1SC(C[N+](=O)[O-])c1ccccc1` (stereo not given), with 14.8% (inactive).
For `CCCOc1ccc(Cl)cc1Nc1nc(NCCO)nc(N2CCCC2)n1`, the inhibition is 6.75% (inactive).
Next, `CC1(C)C2CC[C@]3(C)C(CC=C4[C@@H]5C[C@@](C)(CO)CC[C@]5(C(=O)O)CC[C@]43C)[C@@]2(C)CC[C@@H]1O` (stereo not given in full): 6.09% (inactive); `CCC(C)(NC(=O)c1ccccn1)C(=O)NC1CCCCC1` (stereo not given): 14.2% (inactive); `S=c1nc2ccccc2c2nc(-c3cccnc3)[nH]n12`: 1.9% (inactive).
Regarding `COc1ccc(/C(C)=N/N2CCOCC2)c(O)c1`, the inhibition is 16.1% (inactive).
Then `CCOC(=O)CN(C(=O)COc1nc(C)cc(C)c1C#N)c1ccc(Cl)cc1`, with 1.01% (inactive); and `Cn1c2c(c(=O)n(C)c1=O)C(c1cccc(F)c1)C(C#N)=C(N)O2` (stereo not given), with 1.62% (inactive).
Next, `Nc1ccccc1C(=O)NC1CCCCNC1=O` (stereo not given): 11.6% (inactive); `CCCc1ccc(C(=O)[C@@H]2[C@@H](C(C)=O)N3c4ccc(F)cc4C=C[C@@H]3[C@@]23C(=O)Nc2ccccc23)cc1`: 10.1% (inactive); `COc1ccc(CCNC2=C(Cl)C(=O)N(Cc3ccccc3)C2=O)cc1OC`: 8.51% (inactive).
Next, `Cc1cccc(N2CCN(Cc3nc(C4CC4)no3)CC2)n1`: -8.44% (inactive).
